# Like-named read-outs stand apart in the source and are kept apart here.
# Legend:
# TtENR [1] = molecular target: T1, TtENR (Thermus thermophilus, UniProt P83818); assay: Stopped-flow reductive half reaction of TtENR; assay type: biochemical; settings: monophasic, 37 °C, 100 mM Tris-HCl pH 7.4
# T1 sequence (P83818 1-178): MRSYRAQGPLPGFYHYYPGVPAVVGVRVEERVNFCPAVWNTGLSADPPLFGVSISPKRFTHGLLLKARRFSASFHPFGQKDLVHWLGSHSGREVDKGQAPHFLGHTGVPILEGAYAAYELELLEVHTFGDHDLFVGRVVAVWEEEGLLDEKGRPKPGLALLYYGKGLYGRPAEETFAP
# Summary of the method: (§1)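 Anoxic stopped-flow at 37 °C in a glove box, single-mixing mode. Enzyme was mixed with NADPH or NADH at 0.4–10.0 mM in 100 mM Tris-HCl pH 7.4, with nitrogen-flushed buffers. Flavin reduction was monitored as A458 change with a diode-array detector.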
# PhENR [2] = molecular target: T2, PhENR (Pyrococcus horikoshii, UniProt O58586); assay: UV-visible difference titration of ligands with PhENR; assay type: binding
# Summary of the method: (§2)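 UV–visible difference titrations at 25 °C in tandem cuvettes. Putative ligand (enones, enals, a quinone or a hydroxybenzaldehyde) was added both to enzyme solution in the sample cell and to 50 mM Tris-HCl pH 7.5 buffer in the reference cell. Spectral changes were followed as a function of ligand concentration.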
# TtENR [3] = molecular target: T1, TtENR; assay: UV-visible difference titration of ligands with TtENR; assay type: binding
# Summary of the method: as §2
# PhENR [4] = molecular target: T2, PhENR; assay: Biocatalytic transformations with PhENR; assay type: biochemical; settings: for acceptance as substrate: substrate scope
# Summary of the method: (§3)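 Substrate (10 mM) was reduced with NADH or NADPH (15 mM) and enzyme in 50 mM buffer. The initial aerobic screen used Tris-HCl at pH 7, 8 or 9. Optimised anaerobic runs used degassed buffer under an Ar flush: 50 mM phosphate for TtENR, 50 mM Tris-HCl for PhENR, both pH 7, with NADPH. Mixtures were shaken 24 h at 30 °C, 120 r.p.m., then EtOAc-extracted. Conversion was read by achiral GC, e.e. by chiral GC or HPLC. One substrate was given in DMF (1% final).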
# TtENR [5] = molecular target: T1, TtENR; assay: Biocatalytic transformations with TtENR; assay type: biochemical; settings: for acceptance as substrate: substrate scope, Table 1
# Summary of the method: as §3
# PhENR [6] = molecular target: T2, PhENR; assay: Stopped-flow reductive half reaction of PhENR; assay type: biochemical; settings: monophasic, 37 °C, 100 mM Tris-HCl pH 7.4
# Summary of the method: as §1
# TtENR [7] = molecular target: T1, TtENR; assay: Steady-state turnover; assay type: biochemical; settings: NADPH and dioxygen as substrates, 50 mM potassium phosphate pH 7.0, 75 °C
# yeast OYE [8] = settings: cited from earlier work; for rate of reduction of the flavin cofactor: biphasic kinetics
# TtENR [9] = molecular target: T1, TtENR; assay: Stopped-flow reoxidation of reduced TtENR; assay type: biochemical; settings: air-saturated buffer
# Summary of the method: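 Enzyme in 50 mM potassium phosphate pH 7.0 was reduced anoxically with sodium dithionite, and excess dithionite was removed on a desalting column inside a glove box. Reduced enzyme was mixed in single-mixing stopped-flow at 37 °C with substrate at various concentrations or with air-saturated buffer. FMN reoxidation was followed at A458 by diode array. Curves were fitted with a two-exponential function.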
# yeast OYE [10] = settings: read-out: dissociation constant (Kd); cited from earlier work
# T2 sequence (O58586 whole entry): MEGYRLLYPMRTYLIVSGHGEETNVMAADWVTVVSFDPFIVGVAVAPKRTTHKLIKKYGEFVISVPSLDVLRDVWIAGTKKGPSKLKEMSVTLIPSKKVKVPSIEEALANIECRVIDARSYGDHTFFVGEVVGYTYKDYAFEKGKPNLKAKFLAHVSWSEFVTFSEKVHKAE
Kd (PhENR [2]) [µM],Kd (TtENR [3]) [µM],acceptance as substrate (PhENR [4]; Table 1),acceptance as substrate (TtENR [5]),SMILES,other results
,,,,NC(=O)C1=CN([C@@H]2O[C@H](COP(=O)(O)OP(=O)(O)OC[C@H]3O[C@@H](n4cnc5c(N)ncnc54)[C@H](O)[C@@H]3O)[C@@H](O)[C@H]2O)C=CC1 [NADH],reductive rate (kred) (TtENR [1]): 0.25 s⁻¹
36,25,,,"O=Cc1ccc(O)cc1 [pHB, p-hydroxybenzaldehyde]",
,,good substrates,good substrates,"CC(C)=CCCC(C)=CC=O (mixture of isomers) [Compound 4a, citral]",
,,good substrates,good substrates,"CC1CC(=O)N(c2ccccc2)C1=O (racemic) [Compound 5b, rac-N-phenyl-2-methylsuccinimide]",stereopreference compared with typical OYEs (PhENR [4]): inverted stereopreference; stereopreference compared with typical OYEs (TtENR [5]): inverted stereopreference
,,good substrates,good substrates,"CC1=CC(=O)CC(C)(C)C1=O [Compound 2a, 2,6,6-trimethylcyclohex-2-ene-1,4-dione]",stereopreference compared with typical OYEs (PhENR [4]): inverted stereopreference; stereopreference compared with typical OYEs (TtENR [5]): inverted stereopreference
,,,,NC(=O)C1=CN([C@@H]2O[C@H](COP(=O)(O)OP(=O)(O)OC[C@H]3O[C@@H](n4cnc5c(N)ncnc54)[C@H](OP(=O)(O)O)[C@@H]3O)[C@@H](O)[C@H]2O)C=CC1 [NADPH],reductive rate (kred) (PhENR [6]): 0.06 s⁻¹; turnover rate kcat (TtENR [7]): 0.36 s⁻¹; Km (TtENR [7]; read-out: KM(NADPH)): 50 µM; rate of reduction of the flavin cofactor (yeast OYE [8]; first printed rate): 1.18 s⁻¹; rate of reduction of the flavin cofactor (yeast OYE [8]; second printed rate): 0.3 s⁻¹; reductive rate (kred) (TtENR [1]): 0.15 s⁻¹
,,,,O=O [dioxygen],"kox, reoxidation of the cofactor (TtENR [9]): 57 s⁻¹"
76000,40000,accepted but at lower conversion rates,accepted but at lower conversion rates,"O=C1C=CCCC1 [Compound 1a, 2-Cyclohexen-1-one]",Kd (yeast OYE [10]): 32 µM; oxidative rate kox (yeast OYE [8]): 102 s⁻¹
,,good substrates,good substrates,"CC/C=C(\C)C=O [Compound 3a, (E)-2-methylpent-2-enal]",conversion (PhENR [4]; Table 1): full conversion

SMILES,Kd (PhENR [2]) [µM],Kd (TtENR [3]) [µM],acceptance as substrate (PhENR [4]; Table 1),acceptance as substrate (TtENR [5]),other results
"O=C1C=CC(=O)C=C1 [1,4-benzoquinone]",1800,580,,,

# Reference: paper PMC4083419 (Nature Communications, 2014)
